Laboratory results published in ChEMBL document CHEMBL1687825, “Plasma and intracellular (peripheral blood mononuclear cells) pharmacokinetics of once-daily raltegravir (800 milligrams) in HIV-infected patients” (Antimicrob Agents Chemother, 2011).

Key:
[1] = test system: PBMC; assay: Intracellular compound distribution in ratio in HIV-infected human PBMC at Ctau by LC-MS/MS analysis; type: ADME, cell-based
Procedure, shortened: (§1)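 Intracellular distribution ratio: PBMC concentration (LC-MS/MS) divided by plasma concentration (HPLC-fluorescence), computed per patient for AUCτ, Cmax and Cτ from day-10 fasted 0–24 h profiles after 800 mg once daily; reported as median (range).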

[2] = test system: PBMC; assay: Intracellular compound distribution in ratio in HIV-infected human PBMC at AUCt by LC-MS/MS analysis; type: ADME, cell-based; procedure, shortened: as §1
[3] = AUCt in HIV-infected human PBMC at 800 mg qd for 10 days administered in fasted condition on day 10 by LC-MS/MS analysis; type: ADME, cell-based
Procedure, shortened: (§2)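 EDTA blood kept 4°C, processed within 1 h; PBMCs isolated on Ficoll gradient, washed with 0.9% NaCl, pellet stored −80°C. LC-MS/MS, calibration 0.4–150 ng/ml lysate; cell number by DNA detection. Noncompartmental analysis; AUCτ linear trapezoidal; geometric mean (range).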

[4] = Terminal phase half life in HIV-infected human plasma at 800 mg qd for 10 days administered in fasted condition on day 10 by HPLC with fluorescence detector; type: ADME, cell-free; settings: read-out: beta t1/2 (converted)
Procedure, shortened: (§3)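 Day-10 fasted serial sampling 0–24 h after oral 800 mg once daily. Plasma from two centrifugations (390 × g, 1,090 × g, 10 min), stored −80°C; liquid-liquid extraction with tert-butyl methyl ether; HPLC C18, phosphate buffer (25 mM, pH 3)-acetonitrile, fluorescence ex 299/em 396 nm, linear 10–5,000 ng/ml. Noncompartmental: AUCτ linear trapezoidal, Cmax/Cτ by inspection, λz from terminal log-linear regression.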

[5] = Cmax in HIV-infected human plasma at 800 mg qd for 10 days administered in fasted condition on day 10 by HPLC with fluorescence detector; type: ADME, organism-based; set-up: dose 800 mg; procedure, shortened: as §3
[6] = test system: Homo sapiens; assay: Toxicity in HIV-infected human at 800 mg qd for 10 days administered in fasted condition on day 10; type: organism-based; settings: in vivo, 240 h
Procedure, shortened: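 Safety assessed on days 0 and 10 by clinical evaluation and laboratory tests (blood counts, chemistry) during 800 mg once-daily oral dosing added to ongoing antiretroviral therapy.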

[7] = AUCt in HIV-infected human plasma at 800 mg qd for 10 days administered in fasted condition on day 10 by HPLC with fluorescence detector; type: ADME, cell-free; procedure, shortened: as §3
[8] = Drug concentration at the end of dosing interval in HIV-infected human plasma at 800 mg qd for 10 days administered in fasted condition on day 10 by HPLC with fluorescence detector; type: ADME, cell-free; settings: read-out: Ctau; procedure, shortened: as §3
[9] = Terminal phase half life in HIV-infected human PBMC at 800 mg qd for 10 days administered in fasted condition on day 10 by LC-MS/MS analysis; type: ADME, cell-based; settings: read-out: beta t1/2 (converted); procedure, shortened: as §2
[10] = Drug concentration at the end of dosing interval in HIV-infected human PBMC at 800 mg qd for 10 days administered in fasted condition on day 10 by LC-MS/MS analysis; type: ADME, cell-based; settings: read-out: Ctau; procedure, shortened: as §2
[11] = Cmax in HIV-infected human PBMC at 800 mg qd for 10 days administered in fasted condition on day 10 by LC-MS/MS analysis; type: ADME, organism-based; set-up: dose 800 mg; procedure, shortened: as §2
[12] = test system: PBMC; assay: Intracellular compound distribution in ratio in HIV-infected human PBMC at Cmax by LC-MS/MS analysis; type: ADME, cell-based; procedure, shortened: as §1

Cc1nnc(C(=O)NC(C)(C)c2nc(C(=O)NCc3ccc(F)cc3)c(O)c(=O)n2C)o1 [RALTEGRAVIR]
Ratio [1]: 0.18 | Ratio [2]: 0.07 | AUC(0-t) at 240 h [3]: 909 ng·h/mL | half-life [4]: 960 min | Cmax [5]: 2640 ng/mL | Activity [6]: Non-toxic | AUC(0-t) at 240 h [7]: 12200 ng·h/mL | concentration at 240 h [8]: 89 ng/mL | half-life [9]: 672 min | concentration at 240 h [10]: 7 ng/mL | Cmax [11]: 199 ng/mL | Ratio [12]: 0.08
